Calls of active or inactive are those of the source. The rule behind the calls is not given here.
Columns and labels:
[1] = tested on: Rattus norvegicus; assay: Antiinflammatory activity in Wistar albino rat assessed as inhibition of carrageenan-induced paw edema at 50 mg/kg, po administered 30 mins prior to carrageenan challenge measured at 1 hr by plethysmometric analysis relative to control; format: functional
In short: (§1)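 Groups of six male Wistar albino rats (200–250 g), fasted 12 h before and during the test. Agents given orally at 50 mg/kg; vehicle controls received tween 80 (95:5). After 30 min, 0.1 mL of 1% w/v carrageenan in saline injected subplantar into the left hind paw. Paw volume by plethysmometer at 0 h (within 30 s) and at 1, 2, 3 and 4 h. % edema inhibition from (Vt−V0) vs control; mean SEM, ANOVA.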

[2] = tested on: Rattus norvegicus; assay: Antiinflammatory activity in Wistar albino rat assessed as inhibition of carrageenan-induced paw edema at 50 mg/kg, po administered 30 mins prior to carrageenan challenge measured at 3 hrs by plethysmometric analysis relative to control; format: functional; in short: as §1
[3] = molecular target: T1, Prostaglandin G/H synthase 1 (Ovis aries) (UniProt P05979); assay: Inhibition of ovine COX1 using arachidonic acid as substrate assessed as production of PGF2alpha at 30 uM preincubated for 10 mins followed by substrate addition measured after 2 mins by EIA in presence of stannous chloride relative to control
T1 sequence (whole entry): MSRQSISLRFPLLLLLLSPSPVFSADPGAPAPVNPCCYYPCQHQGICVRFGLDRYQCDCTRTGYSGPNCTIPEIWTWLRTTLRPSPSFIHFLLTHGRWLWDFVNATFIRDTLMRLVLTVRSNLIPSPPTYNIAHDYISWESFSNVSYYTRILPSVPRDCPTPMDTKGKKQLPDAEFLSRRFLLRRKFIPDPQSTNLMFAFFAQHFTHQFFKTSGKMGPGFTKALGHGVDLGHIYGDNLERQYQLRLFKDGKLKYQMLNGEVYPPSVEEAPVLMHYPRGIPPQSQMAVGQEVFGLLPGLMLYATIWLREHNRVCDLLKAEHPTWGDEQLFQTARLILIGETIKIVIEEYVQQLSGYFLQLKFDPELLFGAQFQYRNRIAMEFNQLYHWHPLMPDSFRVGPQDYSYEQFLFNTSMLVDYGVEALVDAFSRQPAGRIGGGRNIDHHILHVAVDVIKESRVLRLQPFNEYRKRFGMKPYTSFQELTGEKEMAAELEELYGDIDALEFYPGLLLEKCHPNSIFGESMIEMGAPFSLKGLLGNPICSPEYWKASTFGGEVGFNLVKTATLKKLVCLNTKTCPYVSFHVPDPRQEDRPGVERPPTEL

[4] = molecular target: T2, Prostaglandin G/H synthase 1 (Ovis aries, UniProt P05979); assay: Inhibition of ovine COX1 using arachidonic acid as substrate assessed as production of PGF2alpha preincubated for 10 mins followed by substrate addition measured after 2 mins by EIA in presence of stannous chloride
T2 sequence (P05979 whole entry): T1 sequence (whole entry)
In short: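 Kit-based EIA in 0.1 M Tris-HCl pH 8 with 2 mM phenol. Enzyme and compound preincubated 10 min at 37 °C; arachidonic acid started a 2 min reaction, stopped with 1 M HCl, then stannous chloride 5 min at room temperature. EIA plate incubated 18 h, Ellman's reagent, read at 410 nm.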

[5] = tested on: Rattus norvegicus; assay: Antiinflammatory activity in Wistar albino rat assessed as inhibition of carrageenan-induced paw edema at 50 mg/kg, po administered 30 mins prior to carrageenan challenge measured at 4 hrs by plethysmometric analysis relative to control; format: functional; in short: as §1
[6] = tested on: Rattus norvegicus; assay: Antiinflammatory activity in Wistar albino rat assessed as inhibition of carrageenan-induced paw edema at 50 mg/kg, po administered 30 mins prior to carrageenan challenge measured at 2 hrs by plethysmometric analysis relative to control; format: functional; in short: as §1
[7] = tested on: Rattus norvegicus; assay: Antiinflammatory activity in Wistar albino rat assessed as inhibition of carrageenan-induced paw edema at 50 mg/kg, ip administered 30 mins prior to carrageenan challenge measured at 4 hrs by plethysmometric analysis relative to control; format: functional; conditions: route intraperitoneal
In short: (§2)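 Male Wistar albino rats (200–250 g), food withdrawn 12 h before and during the test, in groups of six. Reference drug given ip; controls received tween 80 (95:5). At 30 min, 0.1 mL of 1% w/v carrageenan in saline injected subplantar into the left hind paw. Plethysmometer paw volume read within 30 s, then at 1–4 h. % inhibition vs control (Vt−V0); mean SEM, ANOVA.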

[8] = tested on: Rattus norvegicus; assay: Antiinflammatory activity in Wistar albino rat assessed as inhibition of carrageenan-induced paw edema at 50 mg/kg, ip administered 30 mins prior to carrageenan challenge measured at 2 hrs by plethysmometric analysis relative to control; format: functional; conditions: route intraperitoneal; in short: as §2
[9] = tested on: Rattus norvegicus; assay: Antiinflammatory activity in Wistar albino rat assessed as inhibition of carrageenan-induced paw edema at 50 mg/kg, ip administered 30 mins prior to carrageenan challenge measured at 1 hr by plethysmometric analysis relative to control; format: functional; conditions: route intraperitoneal; in short: as §2
[10] = tested on: Rattus norvegicus; assay: Antiinflammatory activity in Wistar albino rat assessed as inhibition of carrageenan-induced paw edema at 50 mg/kg, ip administered 30 mins prior to carrageenan challenge measured at 3 hrs by plethysmometric analysis relative to control; format: functional; conditions: route intraperitoneal; in short: as §2

Row | Structure (SMILES) | inhibition in vivo at 50 mg/kg [1] | inhibition in vivo at 50 mg/kg [2] | inhibition [3] | IC50 [4] | inhibition in vivo at 50 mg/kg [5] | inhibition in vivo at 50 mg/kg [6] | inhibition in vivo at 50 mg/kg [7] | inhibition in vivo at 50 mg/kg [8] | inhibition in vivo at 50 mg/kg [9] | inhibition in vivo at 50 mg/kg [10]
1 | NC(=S)c1ccc(-n2nc(C(F)(F)F)cc2-c2ccc(F)cc2)cc1 | 74.8% | 71.7% | inactive | > 30 µM | 82.8% | 85.4% | – | – | – | –
2 | NC(=S)c1ccc(-n2nc(C(F)(F)F)cc2-c2ccco2)cc1 | 82.8% | 58.4% | 20.1% | > 30 µM | 59.8% | 77.4% | – | – | – | –
3 | N#Cc1ccc(-n2nc(C(F)(F)F)cc2-c2ccco2)cc1 | 79.8% | 67.6% | inactive | – | 61.6% | 79.1% | – | – | – | –
4 | COc1ccc(-c2cc(C(F)(F)F)nn2-c2ccc(C#N)cc2)cc1 | 44.4% | 69.9% | – | – | 54.8% | 85.2% | – | – | – | –
5 | N#Cc1ccc(-n2nc(C(F)(F)F)cc2-c2ccc(Cl)cc2)cc1 | 26.3% | 67.6% | inactive | – | 65% | 76.5% | – | – | – | –
6 | N#Cc1ccc(-n2nc(C(F)(F)F)cc2-c2ccc(Br)cc2)cc1 | 78.8% | 83.8% | 13.4% | > 30 µM | 86.4% | 88.8% | – | – | – | –
7 | N#Cc1ccc(-n2nc(C(F)(F)F)cc2-c2ccc3ccccc3c2)cc1 | 84.8% | 59.5% | 20.7% | – | 48% | 67.8% | – | – | – | –
8 | NC(=S)c1ccc(-n2nc(C(F)(F)F)cc2-c2ccc(Br)cc2)cc1 | 54.5% | 72.8% | 86.1% | 2.35 µM | 60.3% | 84.9% | – | – | – | –
9 | N#Cc1ccc(-n2nc(C(F)(F)F)cc2-c2ccc(F)cc2)cc1 | 79.8% | 84.4% | inactive | – | 90.4% | 81.1% | – | – | – | –
10 | NC(=S)c1ccc(-n2nc(C(F)(F)F)cc2-c2ccc(Cl)cc2)cc1 | 89.9% | 63% | 86.9% | 1.11 µM | 61.5% | 77.4% | – | – | – | –
11 | NC(=S)c1ccc(-n2nc(C(F)(F)F)cc2-c2ccc3ccccc3c2)cc1 | 92.9% | 53.2% | – | – | 46% | 72.9% | – | – | – | –
12 | Cc1ccc(-c2cc(C(F)(F)F)nn2-c2ccc(C(N)=S)cc2)cc1 | 73.7% | 60.1% | 44.3% | > 30 µM | 51.7% | 79.4% | – | – | – | –
13 | COc1ccc(-c2cc(C(F)(F)F)nn2-c2ccc(C(N)=S)cc2)cc1 | 78.8% | 65.9% | – | – | 52.9% | 77.9% | – | – | – | –
14 | N#Cc1ccc(-n2nc(C(F)(F)F)cc2-c2ccccc2)cc1 | 91.9% | 84.4% | 97% | 1.11 µM | 91% | 81.1% | – | – | – | –
15 | NC(=S)c1ccc(-n2nc(C(F)(F)F)cc2-c2cccs2)cc1 | 85.9% | 57.2% | 39.8% | – | 61.5% | 73.4% | – | – | – | –
16 | Cc1ccc(-c2cc(C(F)(F)F)nn2-c2ccc(C#N)cc2)cc1 | 65.7% | 82.7% | inactive | – | 80.2% | 87.2% | – | – | – | –
17 | N#Cc1ccc(-n2nc(C(F)(F)F)cc2-c2cccs2)cc1 | 81.8% | 57.8% | inactive | – | 55.9% | 71.4% | – | – | – | –
18 | COc1ccc2c(c1)c(CC(=O)O)c(C)n2C(=O)c1ccc(Cl)cc1 [INDOMETHACIN] | – | – | – | – | – | – | 90.2% | 90.3% | 96% | 85%
19 | NC(=S)c1ccc(-n2nc(C(F)(F)F)cc2-c2ccccc2)cc1 | 82.8% | 49.7% | 97.9% | 1.42 µM | 50% | 74.9% | – | – | – | –

From ChEMBL document CHEMBL2413020 (Bioorg Med Chem, 2013)
